From paper PMC12770939 (Clinical Cancer Research, 2025)

Columns and labels:
[1] = Phase 1 dose-escalation study NCT03006172 arm A: safety, DLT, MTD; assay type: in vivo, human
HER3–p85β interaction = experiment: Co-IP of p85β / HER3; assay type: cell-based
Procedure, shortened: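 Cells exposed to test compound or FGFR2 inhibitor at several concentrations for 1 h. Lysis in Tris pH 7.5/NaCl/EDTA/1% NP40/10% glycerol with protease and phosphatase inhibitors. 1 mg lysate incubated overnight with anti-p85β (1:100, 1 mL), then protein A agarose 2 h. Immunoblot on nitrocellulose with 1:1,000 primary overnight at 4°C, HRP secondary 1:10,000 1 h RT, ECL/film. n=2.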

mutated p110α = mutated p110α (Homo sapiens, UniProt P42336, H1047R); assay type: cell-based; conditions: FGFR2 N550K-overexpressing cells, not matched control cells; 24 h
mutated p110α, sequence (P42336 whole entry H1047R): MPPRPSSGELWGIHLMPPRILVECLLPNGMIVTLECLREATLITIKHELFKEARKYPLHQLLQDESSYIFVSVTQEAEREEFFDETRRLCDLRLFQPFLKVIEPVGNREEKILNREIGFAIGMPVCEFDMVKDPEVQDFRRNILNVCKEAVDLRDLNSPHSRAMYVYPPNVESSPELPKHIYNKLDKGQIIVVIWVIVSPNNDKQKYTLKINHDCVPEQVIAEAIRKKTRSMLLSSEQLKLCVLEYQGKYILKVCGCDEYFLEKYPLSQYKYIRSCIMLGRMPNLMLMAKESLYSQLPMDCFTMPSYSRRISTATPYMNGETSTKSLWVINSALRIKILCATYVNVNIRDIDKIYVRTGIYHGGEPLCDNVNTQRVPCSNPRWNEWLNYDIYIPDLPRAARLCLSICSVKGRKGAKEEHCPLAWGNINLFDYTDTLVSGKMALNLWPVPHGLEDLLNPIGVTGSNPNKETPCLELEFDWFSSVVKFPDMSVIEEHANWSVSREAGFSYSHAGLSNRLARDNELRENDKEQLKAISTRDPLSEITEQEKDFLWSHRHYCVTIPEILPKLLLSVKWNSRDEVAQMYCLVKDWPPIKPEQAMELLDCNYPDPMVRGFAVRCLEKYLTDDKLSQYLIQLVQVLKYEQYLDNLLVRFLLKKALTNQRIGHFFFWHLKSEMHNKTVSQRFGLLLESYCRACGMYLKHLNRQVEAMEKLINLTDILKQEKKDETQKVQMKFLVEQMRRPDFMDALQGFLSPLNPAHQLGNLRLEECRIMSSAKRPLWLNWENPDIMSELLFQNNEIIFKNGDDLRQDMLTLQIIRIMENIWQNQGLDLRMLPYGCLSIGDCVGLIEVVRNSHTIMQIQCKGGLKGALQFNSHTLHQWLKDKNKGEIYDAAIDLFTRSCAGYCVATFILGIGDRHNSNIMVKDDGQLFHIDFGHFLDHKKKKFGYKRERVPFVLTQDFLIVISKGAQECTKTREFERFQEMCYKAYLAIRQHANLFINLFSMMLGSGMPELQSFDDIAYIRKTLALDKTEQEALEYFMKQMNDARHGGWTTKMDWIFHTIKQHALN
mutated p110α, sequence (O00459 whole entry partner): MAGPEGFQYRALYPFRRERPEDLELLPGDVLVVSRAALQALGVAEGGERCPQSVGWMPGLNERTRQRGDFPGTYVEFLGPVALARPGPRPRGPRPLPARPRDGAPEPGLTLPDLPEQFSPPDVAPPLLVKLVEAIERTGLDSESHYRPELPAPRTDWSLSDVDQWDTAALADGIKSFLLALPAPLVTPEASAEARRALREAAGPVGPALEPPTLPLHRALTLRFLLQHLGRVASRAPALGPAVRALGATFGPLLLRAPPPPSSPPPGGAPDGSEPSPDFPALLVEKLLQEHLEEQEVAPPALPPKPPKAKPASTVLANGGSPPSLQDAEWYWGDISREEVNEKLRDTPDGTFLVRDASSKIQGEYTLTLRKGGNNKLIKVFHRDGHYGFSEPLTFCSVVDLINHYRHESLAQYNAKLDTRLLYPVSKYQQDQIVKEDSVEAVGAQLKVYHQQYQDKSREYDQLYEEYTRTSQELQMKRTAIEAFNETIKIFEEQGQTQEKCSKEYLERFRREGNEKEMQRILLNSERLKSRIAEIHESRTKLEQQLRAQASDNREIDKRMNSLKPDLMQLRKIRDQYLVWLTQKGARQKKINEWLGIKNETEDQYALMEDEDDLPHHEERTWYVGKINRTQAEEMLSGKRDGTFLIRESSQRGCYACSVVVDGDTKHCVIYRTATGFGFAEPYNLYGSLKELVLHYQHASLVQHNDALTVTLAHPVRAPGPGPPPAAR

PIK3CAmut solid tumors = experiment: Phase 1 study: antitumor activity per RECIST v1.1; assay type: in vivo, human
p110α [2] = experiment: Ubiquitin pulldown; assay type: cell-based; conditions: 6 hours
p110α [3] = target: p110α (Homo sapiens, UniProt P42336); experiment: Ubiquitin pulldown; assay type: cell-based; conditions: PIK3CA WT cell line SUM52PE; 6 hours
p110α (Homo sapiens, UniProt P42336), sequence (P42336 whole entry): as the sequence (P42336 whole entry H1047R) above, with R1047H counted along it

MFM223 cell line = experiment: Live-cell imaging by IncuCyte, long-term proliferation; assay type: cell-based; conditions: single agent
Procedure, shortened: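 Plated at 2,000 cells/well; inhibitors added next day at set concentrations. Medium with or without inhibitors renewed every 7 days. Phase-contrast imaging every 4 h in IncuCyte Zoom; confluence tracked in six replicate wells for the whole experiment.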

[4] = Phase 1 study: plasma pharmacokinetics, noncompartmental analysis; assay type: in vivo, human
Procedure, shortened: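 Oral single dose on C1D1, then 7-day washout with serial plasma PK sampling, then once-daily dosing from C1D8. PK population: patients with ≥1 dose and ≥1 evaluable post-dose sample. Parameters from plasma concentration–time profiles after single and multiple doses by noncompartmental analysis, summarized by dose level.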

[5] = tested on: FDG uptake of target lesions; experiment: FDG-PET imaging pharmacodynamic response; assay type: in vivo, human
Procedure, shortened: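 FDG-PET at baseline and after 2 weeks of oral once-daily dosing (C1D22–28; C1D15–22 for backfill). On-treatment scans 1–4 h post-dose; blood glucose <180 mg/dL required. Central read by one radiologist; up to five target lesions (tumor:background ≥2:1, longest diameter ≥15 mm). PMR: >25% decrease in mean % change of lean-body-mass-corrected SUVmax, no new FDG-avid lesions.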

PIK3CA MAF in ctDNA = experiment: ctDNA PIK3CA mutation allele frequency dynamics; assay type: in vivo, human; conditions: pretreatment vs on-treatment, majority of paired specimens
pAKT = experiment: Western blots of PI3K signaling feedback over time; assay type: cell-based; conditions: PIK3CAmut MFM223 cells
Procedure, shortened: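 PIK3CA-mutant MFM223 and PIK3CA-WT SUM52PE cells treated with 0.5 μmol/L test compound or 1 μmol/L reference PI3Kα inhibitor, with lysates taken at several durations. Immunoblotted for pHER3 and pAKT: nitrocellulose, 5% milk/TBST block, primary 1:1,000 overnight at 4°C, HRP secondary 1:10,000, ECL/film. n=2.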

pAKT, pS6, Ki67 = experiment: IHC analysis of paired tumor tissue samples; assay type: in vivo, human; conditions: baseline vs C1D15 biopsies, nine patients
Procedure, shortened: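 Paired FFPE tumor biopsies from baseline and C1D15 during oral once-daily dosing. IHC for Ki67 (rabbit mAb clone 30-9; nuclear staining), pAKT and pS6. Cytoplasmic pAKT/pS6 scored by H-score: intensity 0, 1+, 2+, 3+. H-score = Σ(% cells at each intensity × intensity).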

[6] = tested on: MFM223 X2.2 tumor xenograft; experiment: MFM223 X2.2 xenograft efficacy study; assay type: in vivo, NCR nude mice; conditions: single agent, 25 mg/kg daily for 22 days
RAS-GTP = RAS-GTP pulldown and RAS co-IP; assay type: cell-based; conditions: MFM223 or MFE280 cells
Procedure, shortened: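 Cells treated with FGFR2 inhibitor or lapatinib for varying durations. Lysis on ice in 25 mM Tris pH 7.5, 150 mM NaCl, 1 mM EDTA, 1% NP40, 5 mM MgCl2, 10% glycerol plus inhibitors. Lysates incubated with capture bead conjugate or mouse IgG magnetic beads (control) at 4°C for 5 h. Beads washed 3× in cold buffer, eluted in sample buffer, immunoblotted.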

[7] = tested on: phosphorylation of FGFR2, HER3 and AKT; experiment: Immunoblotting after 1 hour treatment; assay type: cell-based; conditions: solely in MFE280 cells, 2-μmol/L
Procedure, shortened: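 Cells treated 1 h with 0.03 μmol/L FGFR2 inhibitor or 2 μmol/L lapatinib, then immunoblotted. Transfer to nitrocellulose; block 1 h in 5% milk/TBST RT. Primary antibody 1:1,000 overnight at 4°C; HRP secondary 1:10,000 1 h RT; ECL with film. n=2.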

[8] = tested on: FGFR2-expressing cell lines; conditions: excess Bliss score, n=14 cell lines, Supplementary Fig. S11
[9] = tested on: phosphorylation of FGFR, FRS2α, PLCɣ, AKT, and ERK; experiment: Western blots of FGFR signaling; assay type: cell-based; conditions: SUM52PE, MFE296, and AN3CA cells; 24 h
Procedure, shortened: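 Lysates resolved and transferred to nitrocellulose; blocked 1 h in 5% milk/TBST (20 mM Tris-HCl pH 7.5, 135 mM NaCl, 0.1% Tween 20) at RT. Primary antibodies 1:1,000 overnight at 4°C; HRP anti-mouse or anti-rabbit 1:10,000 1 h RT. Detection by ECL and film.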

[10] = tested on: SUM52PE, MFE296, AN3CA and MFE280 cell lines; experiment: Dose-response proliferation assays; assay type: cell-based; conditions: MFE296, AN3CA (FGFR2-high) and MFE280 (FGFR2-low)

C[C@H](Nc1ccc2c(c1)OCCn1cc(N3C(=O)OC[C@H]3C(F)F)nc1-2)C(N)=O [inavolisib]
DLT-evaluable patients who experienced DLTs ([1]; 12-mg dose group, grade 4 hyperglycemia and grade 3 fatigue that lasted 5 days): two of four | Alopecia, related AE ([1]; All grades, N = 20): 3 (15) n (%) | Asthenia, related AE ([1]; All grades, N = 20): 2 (10) n (%) | Constipation, related AE ([1]; All grades, N = 20): 2 (10) n (%) | Decreased appetite, related AE ([1]; All grades, N = 20): 4 (20) n (%) | Diarrhea, related AE ([1]; All grades, N = 20): 9 (45) n (%) | Dysgeusia, related AE ([1]; All grades, N = 20): 2 (10) n (%) | Fatigue, related AE ([1]; All grades, N = 20): 3 (15) n (%) | Flatulence, related AE ([1]; All grades, N = 20): 2 (10) n (%) | Headache, related AE ([1]; All grades, N = 20): 2 (10) n (%) | Hyperglycemia, related AE ([1]; All grades, N = 20): 14 (70) n (%) | Hyponatremia, related AE ([1]; All grades, N = 20): 2 (10) n (%) | Lymphopenia, related AE ([1]; All grades, N = 20): 2 (10) n (%) | Nausea, related AE ([1]; All grades, N = 20): 3 (15) n (%) | Stomatitis (grouped term), related AE ([1]; All grades, N = 20): 4 (20) n (%) | Taste disorder, related AE ([1]; All grades, N = 20): 2 (10) n (%) | Thrombocytopenia, related AE ([1]; All grades, N = 20): 2 (10) n (%) | Total number of patients with at least one AE, related AE ([1]; All grades, N = 20): 19 (95) n (%) | Vision blurred, related AE ([1]; All grades, N = 20): 2 (10) n (%) | Vomiting, related AE ([1]; All grades, N = 20): 4 (20) n (%) | Weight decreased, related AE ([1]; All grades, N = 20): 3 (15) n (%) | patients with at least one related AE leading to dose modification ([1]; Eleven patients, N = 20): 55% | Alopecia, related AE ([1]; Grades 3–5, N = 20): 0 n (%) | Asthenia, related AE ([1]; Grades 3–5, N = 20): 1 (5) n (%) | Constipation, related AE ([1]; Grades 3–5, N = 20): 0 n (%) | Decreased appetite, related AE ([1]; Grades 3–5, N = 20): 0 n (%) | Diarrhea, related AE ([1]; Grades 3–5, N = 20): 0 n (%) | Dysgeusia, related AE ([1]; Grades 3–5, N = 20): 0 n (%) | Fatigue, related AE ([1]; Grades 3–5, N = 20): 1 (5) n (%) | Flatulence, related AE ([1]; Grades 3–5, N = 20): 0 n (%) | Headache, related AE ([1]; Grades 3–5, N = 20): 0 n (%) | Hyperglycemia, related AE ([1]; Grades 3–5, N = 20): 4 (20) n (%) | Hyponatremia, related AE ([1]; Grades 3–5, N = 20): 0 n (%) | Lymphopenia, related AE ([1]; Grades 3–5, N = 20): 1 (5) n (%) | Nausea, related AE ([1]; Grades 3–5, N = 20): 1 (5) n (%) | Stomatitis (grouped term), related AE ([1]; Grades 3–5, N = 20): 0 n (%) | Taste disorder, related AE ([1]; Grades 3–5, N = 20): 0 n (%) | Thrombocytopenia, related AE ([1]; Grades 3–5, N = 20): 0 n (%) | Total number of patients with at least one AE, related AE ([1]; Grades 3–5, N = 20): 8 (40) n (%) | Vision blurred, related AE ([1]; Grades 3–5, N = 20): 0 n (%) | Vomiting, related AE ([1]; Grades 3–5, N = 20): 0 n (%) | Weight decreased, related AE ([1]; Grades 3–5, N = 20): 1 (5) n (%) | grade 5 AE ([1]; N = 20): No grade 5 AE | grade of treatment-related diarrhea events ([1]; N = 20): 1 to 2 | treatment-related grade ≥3 gastrointestinal toxicities ([1]; N = 20): No treatment-related grade ≥3 gastrointestinal toxicities | serious AE related to inavolisib ([1]; grade 4 hyperglycemia, 12-mg cohort): One patient | colitis ([1]; monotherapy, including nine patients on treatment for ≥5 months): not observed | maximum tolerated dose (MTD) ([1]; once daily oral, patients with PIK3CAmut solid tumors): 9 mg | treatment-related rash ([1]; one patient, grade 1, N = 20): 5% | binding of p85β to HER3 (HER3–p85β interaction; SUM52PE, MFM223, and MFE280 cells, 1 hour): did not affect | mutated p110α protein level (mutated p110α): degradation | median progression-free survival (PFS) (PIK3CAmut solid tumors; 95% CI, 3.5–7.3): 3.7 months | landmark PFS rate at 6 months (PIK3CAmut solid tumors; 95% CI, 15–59): 37% | clinical benefit rate (PIK3CAmut solid tumors; N = 20 (n = 9)): 45% | best overall response rate (PR) (PIK3CAmut solid tumors; patients with measurable disease (n = 19), RECIST v1.1): 26% | duration of response (PIK3CAmut solid tumors; responders with a confirmed response, 95% CI, 3.0–not evaluable): 3.7 months | ubiquitination of p110α (p110α [2]; PIK3CAmut cell lines MFM223 and MFE280): induced ubiquitination | ubiquitination of p110α (p110α [3]): no ubiquitination | day of rebound in proliferation (resistance) after treatment initiation (MFM223 cell line): 11 days | accumulation ([4]; continuous once-daily dosing): twofold | half-life ([4]; human, plasma, oral): 960 min | plasma exposure versus dose ([4]; single and multiple doses, 6-12 mg): dose-proportional | mean reduction in uptake ([5]; 6 mg): 25% | patients achieving a PMR ([5]; 6 mg, 4/7): 57% | mean reduction in uptake ([5]; >6 mg): 43% | patients achieving a PMR ([5]; >6 mg, 12/13): 92% | PIK3CA MAF over time (PIK3CA MAF in ctDNA): decreased | time to pAKT reactivation (pAKT; 0.5-μmol/L inavolisib): 24 hours | PI3K pathway activity (H-scores pAKT, pS6) and Ki67 proliferation (pAKT, pS6, Ki67): consistent decrease | tumor growth [6]: did not result in tumor growth inhibition

CS(=O)(=O)CCNCc1ccc(-c2ccc3ncnc(Nc4ccc(OCc5cccc(F)c5)c(Cl)c4)c3c2)o1 [lapatinib, reference compound]
RAS-GTP levels and RAS–p110α interaction (RAS-GTP): affected neither | HER3–p85β interaction (HER3–p85β interaction; MFE280 FGFR2-low cells, 1 h): suppressed | effect on inavolisib-induced p110α ubiquitination (p110α [2]; MFE280 cells, combined with inavolisib): prevented | phosphorylation of HER3 and AKT [7]: decreased phosphorylation

Cc1nc(NC(=O)N2CCC[C@H]2C(N)=O)sc1-c1ccnc(C(C)(C)C(F)(F)F)c1 [alpelisib, reference compound]
time to pAKT rebound (pAKT; 1-μmol/L alpelisib): 30 minutes

CCN1CCN(c2ccc(Nc3cc(N(C)C(=O)Nc4c(Cl)c(OC)cc(OC)c4Cl)ncn3)cc2)CC1 [infigratinib]
combination effect with inavolisib [8]: synergized | reduction of phosphorylation of FGFR and downstream effectors [9]: equal potency | sensitivity of cell lines [10]: sensitive

C[C@@H](Oc1ccc2[nH]nc(/C=C/c3cnn(CCO)c3)c2c1)c1c(Cl)cncc1Cl [LY2874455]
combination effect with inavolisib [8]: synergized
